High-throughput results as filed in PubChem BioAssay.
Runt-SMMHC FRET = blocks binding of human RUNX1 Runt domain to CBFb-SMMHC. Q01196+Q13951. Cerulean-Runt/Venus-CBFb-SMMHC FRET ratio 530/480, 1 h. inhibition, % at 20 µM. 220,000 compounds, 0.74% hits;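 active = mean inhibition across duplicate retests at 20 µM reaching about 50%, limit read from the data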;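 note: 0% = DMSO wells and 100% = wells with excess untagged CBFb-SMMHC; inhibitors lower the FRET ratio by blocking Runt binding to CBFb-SMMHC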
Hck Nef HTS = inhibitors of human Hck kinase activated by Nef; P08631; Recombinant Hck-YEEI plus Nef, Z-Lyte FRET kinase assay; inhibition, % at 20 µM; 220,000 compounds, 0.68% hits; AID 463187;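 active = Hck-Nef kinase inhibition above about 50%, limit read from the data; inactive = inhibition below that limit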;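 note: 0% = DMSO with Hck plus Nef and 100% = Hck alone without Nef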
Target sequence (P08631 whole entry, looked up): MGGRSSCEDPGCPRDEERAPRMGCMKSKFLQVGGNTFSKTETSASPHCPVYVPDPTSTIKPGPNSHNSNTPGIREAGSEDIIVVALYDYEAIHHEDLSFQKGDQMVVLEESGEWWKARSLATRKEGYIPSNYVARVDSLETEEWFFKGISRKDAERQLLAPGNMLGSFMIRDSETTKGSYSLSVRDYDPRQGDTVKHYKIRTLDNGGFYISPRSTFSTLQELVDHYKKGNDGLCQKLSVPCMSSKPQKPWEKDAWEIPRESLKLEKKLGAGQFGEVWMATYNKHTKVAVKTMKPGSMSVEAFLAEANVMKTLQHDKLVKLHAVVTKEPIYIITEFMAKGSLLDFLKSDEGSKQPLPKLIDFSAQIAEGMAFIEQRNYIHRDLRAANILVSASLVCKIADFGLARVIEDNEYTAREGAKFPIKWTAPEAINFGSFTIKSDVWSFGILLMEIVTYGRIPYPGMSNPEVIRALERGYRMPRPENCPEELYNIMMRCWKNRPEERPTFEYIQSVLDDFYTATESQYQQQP
Runt-CBFb FRET = blocks binding of human RUNX1 Runt domain to CBFb. AID 1496. 220,000 compounds, 0.46% hits. inhibition, % at 20 µM. Cerulean-Runt/Venus-CBFb FRET ratio 530/480, 1 h;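 active = inhibition over about 50% at 20 µM in the single-dose screen, limit read from the data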;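 note: 0% = DMSO wells and 100% = excess unlabeled CBFb competitor control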
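Reagent – Venus-CBFb binding partner, 100 nM · Assay system – Cerulean-tagged RUNX1 Runt domain (FRET donor) fusion protein · Input – 100 nM per protein · Incubation – two 1 h room-temperature incubations shielded from light · Measured by – FRET fluorescence · Medium – Tris buffer pH 7.5 with salts and BSA · Benchmarks – unlabeled CBFb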
CaV13 FRET inh = Primary screen for inhibitors of IQ motif and Ca2+-dependent inactivation inhibitor domain binding in CACNA1D, Förster resonance energy transfer in living cells, …; HEK cells, CFP/YFP FRET ICDI-IQ, plate reader, 10 min; percent FRET-ratio fall versus neutral wells; inhibition, % at 12.3 µM; 340,000 compounds, 0.098% hits; AID 743397;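 active = mean replicate inhibition of at least 30% and at least 1% of replicates passing that level; inconclusive = only one of the two criteria is met; inactive = neither criterion is met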;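 note: 0% = median of the neutral control wells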
RanGTP-Imp inh = disruptors of Ran-importin-beta complex formation – biochemical, FRET, CFP-Ran, YFP-importin-beta, homogeneous, primary screen. inhibition, % (test concentration not listed). cell-free CFP-Ran/YFP-importin-beta FRET ratio. AID 2216. 300,000 compounds, 1.1% hits;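 active = more than half of the replicate wells show a fall in the fluorescence ratio signal beyond about 16%, limit read from the data, passing the limit was not always enough; inconclusive = exactly half of the replicate wells pass the set limit; inactive = fewer than half of replicates pass the limit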;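 note: 0% = DMSO wells and 100% = Ran loaded with GDP instead of GTP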
An asterisk follows results filed as active. Only some compounds are listed: those with a hit (about 1.5% of all), similar ones and a draw of the others.

`CC1CCCN(Cc2c(O)ccc3c4c(c(=O)oc23)CCCC4)C1` (centres undefined) gave Runt-SMMHC FRET 78.7*, Hck Nef HTS 64.4*, Runt-CBFb FRET 44.6, CaV13 FRET inh -3.0 and RanGTP-Imp inh 10.4.
For CCCCCCc1cc2cc(-c3nnc(-c4cc(OC)c(OC)c(OC)c4)o3)c(=O)oc2cc1O the results were Runt-SMMHC FRET 75.1*, Hck Nef HTS -6.7, Runt-CBFb FRET 123.3* and RanGTP-Imp inh 139.3*.
Screening Cc1ccc(S(=O)(=O)N2C(=O)CCC2C(N)=O)cc1 (centres undefined) returned CaV13 FRET inh -20.8 and RanGTP-Imp inh -5.4.
Screening COc1cc(C(=O)Nc2ccccc2C(=O)Nc2ccccn2)cc(OC)c1OC returned CaV13 FRET inh -6.3 and RanGTP-Imp inh 5.3.
COc1ccccc1OCCNC(=O)Nc1cc(F)c(F)cc1Cl was read as Runt-SMMHC FRET -0.1, Hck Nef HTS -1.9, Runt-CBFb FRET -1.3, CaV13 FRET inh -18.9 and RanGTP-Imp inh -0.3.
For Cc1c(C#N)c(N)nc2c3c(sc12)NC(=O)CC3c1ccc(Cl)cc1 (centres undefined) the results were Runt-SMMHC FRET 7.7, Hck Nef HTS 46.1, Runt-CBFb FRET 4.7 and RanGTP-Imp inh 2.7.
CCOc1cc(C2C(C#N)=C(N)OC(C)=C2C(C)=O)cc(Br)c1O (centres undefined) was read as Runt-SMMHC FRET 1.4, Hck Nef HTS -1.4, Runt-CBFb FRET 1.0, CaV13 FRET inh -4.1 and RanGTP-Imp inh 19.2*.
CCC(C)Sc1ccc(-c2nc3cnccn3c2NC2CCCCC2)cc1 (centres undefined) was read as CaV13 FRET inh -17.4 and RanGTP-Imp inh 30.1*.
Screening Cc1ccc(-n2c(C)cc3c2CC(C)(C)CC3=O)cc1C returned Runt-SMMHC FRET 2.4, Hck Nef HTS 7.2, Runt-CBFb FRET 2.2, CaV13 FRET inh -6.1 and RanGTP-Imp inh -0.3.
`CC1CN(Cc2c(O)ccc3c2oc(=O)c2ccccc23)CC(C)O1` (centres undefined) gave Runt-SMMHC FRET -4.0, Hck Nef HTS 24.0, Runt-CBFb FRET 1.6, CaV13 FRET inh -7.2 and RanGTP-Imp inh 2.1.
Screening Cc1ccc2nc3c(cc2c1)c(NS(=O)(=O)c1ccccc1)nn3CC(C)C returned Runt-SMMHC FRET -19.4, Hck Nef HTS 10.6, Runt-CBFb FRET -6.7 and RanGTP-Imp inh -2.9.
Screening CCc1ccc(OC2(C)CCN(Cc3ccc4c(c3)OCCO4)C2)cc1 (centres undefined) returned CaV13 FRET inh -2.0.
CCN(CC)Cc1c(O)c(Cl)cc2c(C)cc(=O)oc12 was read as Runt-SMMHC FRET 137.6*, Hck Nef HTS active, Runt-CBFb FRET 76.0*, CaV13 FRET inh 35.3* and RanGTP-Imp inh 13.2.
For CCCCn1c(=NC(=O)c2ccc3c(c2)OCO3)c(C#N)cc2c(=O)n3cccc(C)c3nc21 the results were Runt-SMMHC FRET 38.6, Hck Nef HTS 2.9, Runt-CBFb FRET 56.4* and CaV13 FRET inh 8.5.
For Cc1cccn2c(=O)c(/C=C(\C#N)C(=O)NCc3ccco3)c(N3CCCC(C)C3)nc12 (centres undefined) the results were Hck Nef HTS 3.1, Runt-CBFb FRET 97.6*, CaV13 FRET inh -19.5 and RanGTP-Imp inh 3.4.
`Cc1cc(/C=C2\SC(=S)N(Cc3ccco3)C2=O)c(C)n1-c1ccccc1` gave Runt-SMMHC FRET -106.5, Hck Nef HTS 1.4, Runt-CBFb FRET -18.7, CaV13 FRET inh -10.1 and RanGTP-Imp inh 21.4*.
`Cc1ccc(CN2CCN(CC(=O)N=Nc3c(O)[nH]c4ccccc34)CC2)cc1` gave Runt-SMMHC FRET 2.5, Hck Nef HTS 1.9, Runt-CBFb FRET -2.6, CaV13 FRET inh -2.6 and RanGTP-Imp inh -2.2.
Screening O=C(Cn1ccc([N+](=O)[O-])n1)N1CCCCCC1 returned Runt-SMMHC FRET 0.1, Hck Nef HTS 4.7, Runt-CBFb FRET 1.0, CaV13 FRET inh 114.9* and RanGTP-Imp inh -2.4.
Screening COc1ccc(C2C3=C(CC(C)(C)CC3=O)Nc3c2c(=O)[nH]c(=O)n3Cc2ccccc2)cc1OC (centres undefined) returned Runt-SMMHC FRET 78.7*, Hck Nef HTS 5.9, Runt-CBFb FRET 55.6*, CaV13 FRET inh -1.0 and RanGTP-Imp inh 87.7*.
CCCn1c(=N)c(S(=O)(=O)c2ccccc2)cc2c(=O)n3ccccc3nc21 was read as Runt-SMMHC FRET 84.0*, Hck Nef HTS -7.0, Runt-CBFb FRET 21.6, CaV13 FRET inh 129.5* and RanGTP-Imp inh 198.3*.
For OC(CCc1cccc(Cl)c1)c1cccs1 (centres undefined) the results were CaV13 FRET inh -3.9 and RanGTP-Imp inh 4.7.
COc1ccc2nc3c(cc2c1)c(NC(=O)CC(C)C)nn3CC(C)C was read as CaV13 FRET inh -0.7 and RanGTP-Imp inh 74.3*.
N#C/C(=C\c1c(N2CCCCC2)nc2ccccn2c1=O)C(=O)NCc1ccco1 was read as Runt-SMMHC FRET 80.6, Hck Nef HTS 4.7, Runt-CBFb FRET 65.1*, CaV13 FRET inh -17.7 and RanGTP-Imp inh 1.4.
COc1cccc2cc(-c3csc(CCn4nc(C)cc4C)n3)c(=O)oc12 was read as Runt-SMMHC FRET -3.1, Hck Nef HTS 1.6, Runt-CBFb FRET -2.7 and RanGTP-Imp inh 2.0.
O=C(/C(=C(\O)c1ccccc1)c1nc2ccccc2[nH]1)c1ccccc1 was read as Runt-SMMHC FRET 1.7, Hck Nef HTS 24.7, Runt-CBFb FRET 1.4, CaV13 FRET inh -4.7 and RanGTP-Imp inh inconclusive.
`CCOc1ccc(/C=C2\SC(=S)N(NS(=O)(=O)c3ccccc3)C2=O)cc1OC` gave Runt-SMMHC FRET -21.7, Hck Nef HTS 16.2, Runt-CBFb FRET -7.5, CaV13 FRET inh -16.6 and RanGTP-Imp inh -7.1.
`O=C(CCNC(=O)c1ccco1)NCc1ccc(C(=O)O)cc1` gave CaV13 FRET inh -5.5.
Screening Cc1ccc(C(=O)CCC(=O)N2CCC(C(N)=O)CC2)s1 returned CaV13 FRET inh -2.7.
CC(Sc1nnc(CN2CCCC2)n1Cc1ccccc1)C(=O)Nc1ccc(F)c(F)c1F (centres undefined) was read as CaV13 FRET inh -2.3.
COC(=O)c1ccc2c(c1)C(=O)/C(=C/c1ccc(O)cc1)O2 was read as Runt-SMMHC FRET -106.2, Hck Nef HTS 11.0, Runt-CBFb FRET -225.7, CaV13 FRET inh -14.1 and RanGTP-Imp inh 19.1*.
`CCOC(=O)N1CCC(NC(=O)CS(=O)Cc2nc(-c3ccccc3C)oc2C)CC1` (centres undefined) gave CaV13 FRET inh -7.2 and RanGTP-Imp inh 164.0*.
`Cc1ccc(NC(=O)c2cc3c(CO)cnc(C)c3oc2=Nc2cccc(C(N)=O)c2)cc1` gave CaV13 FRET inh -4.4 and RanGTP-Imp inh -0.5.
`COc1cc(C(=O)N2Cc3cc4ccccc4nc3C2C)cc(OC)c1OC` (centres undefined) gave CaV13 FRET inh -9.4.
